# Key:
# Format in all cases: functional, A2780 ADR
# [1] = Reversal of multidrug resistance in human 2780AD cells assessed as [3H]vincristine accumulation at 1 ug/mL after 2 hrs relative to verapamil
# [2] = Reversal of multidrug resistance in human 2780AD cells assessed as [3H]vincristine accumulation at 10 ug/mL after 2 hrs relative to control
# Summary of the method: (§1)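 Multidrug-resistant human ovarian cancer 2780AD cells were exposed to taxoids at 0.1, 1 or 10 µg/mL. Radiolabelled vincristine accumulated in the cells was measured as dpm/well, using means of triplicate determinations. Results are expressed as % of vincristine accumulated relative to the control experiment. They were also scored on a seven-level index according to the range of relative accumulation.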
# [3] = Reversal of multidrug resistance in human 2780AD cells assessed as [3H]vincristine accumulation at 10 ug/mL after 2 hrs relative to verapamil
# [4] = Reversal of multidrug resistance in human 2780AD cells assessed as [3H]vincristine accumulation at 0.1 ug/mL after 2 hrs relative to control; summary of the method: as §1
# [5] = Reversal of multidrug resistance in human 2780AD cells assessed as [3H]vincristine accumulation at 1 ug/mL after 2 hrs relative to control; summary of the method: as §1
# [6] = Reversal of multidrug resistance in human 2780AD cells assessed as [3H]vincristine accumulation at 0.1 ug/mL after 2 hrs relative to verapamil
SMILES,Activity [1],Activity [2],Activity [3],Activity [4],Activity [5],Activity [6]
C=C1[C@@H](OC(C)=O)CC[C@@]2(C)C[C@H](OC(C)=O)C3=C(C)C[C@H](OC(=O)C(C)C)[C@@H]([C@@H](OC(C)=O)[C@H]12)C3(C)C,95%,522%,98%,96%,195%,82%
C=C1[C@@H](OC(C)=O)CC[C@@]2(C)C[C@H](OC(C)=O)C3=C(C)C[C@H](OC(=O)CC)[C@@H]([C@@H](OC(C)=O)[C@H]12)C3(C)C,134%,770%,145%,119%,295%,102%
C=C1[C@@H](OC(C)=O)CC[C@@]2(C)C[C@H](OC(C)=O)C3=C(C)C[C@H](OC(C)=O)[C@@H]([C@@H](OC(C)=O)[C@H]12)C3(C)C [TAXUYUNNANINE C],97%,244%,78%,105%,155%,91%
COc1ccc(CCN(C)CCCC(C#N)(c2ccc(OC)c(OC)c2)C(C)C)cc1OC (configuration not stated) [VERAPAMIL],–,531%,–,117%,207%,–
C=C1[C@@H](OC(C)=O)CC[C@@]2(C)C[C@H](OC(C)=O)C3=C(C)C[C@H](OC(=O)C(C)C(C)O)[C@@H]([C@@H](OC(C)=O)[C@H]12)C3(C)C (some centres not stated) [YUNNANXANE],94%,234%,75%,112%,150%,97%
